From PubChem BioAssay
This is a sample that favours compounds with a hit; in the whole collection about 4.8% have one here.
RORA act: activators of orphan receptor RORA, primary screen, cell-based, luminescence; 65,000 compounds, 1.5% hits; AID 560, 2006; activation, % at 10 µM; CHO-K1 Gal4-RORA LBD luciferase reporter; percent increase over mock-subtracted basal signal; Nuclear receptor ROR-alpha (Homo sapiens), P35398;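 active means activation above the mean of all tested compounds plus 3 SD, cut at about 49% in these data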;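 further: 0% = DMSO-treated RORA cells and 100% = added signal equal to DMSO minus mock-transfected cells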
ERa coact pot: enhancers of ERα–SRC-1 coactivator binding, primary screen, biochemical, TR-FRET, ERα LBD, low estradiol | Estrogen receptor (Homo sapiens), P03372 | TR-FRET ERalpha-LBD/SRC-Cy5 coactivator binding, 2 h; 100 = basal binding, no effect | AID 639, 2007 | coactivator binding (% of control), % at 25.6 µM | 86,000 compounds, 1.3% hits; in the data active means activity above about 200%;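 further: binding measured in presence of low estradiol as agonist stimulus; 0% = peptide alone without receptor and 100% = receptor with peptide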
ERb SRC1 inh: inhibitors of ERβ-SRC1 coactivator interaction, primary screen, biochemical, TR-FRET, ERβ LBD, SRC-1 peptide; Estrogen receptor beta (Homo sapiens), Q92731; TR-FRET ER-beta LBD / SRC1-Cy5 peptide binding; receptor agonist-loaded with 1 µM estradiol; inhibition, % at 25.6 µM; 86,000 compounds, 1.3% hits; AID 633, 2007;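 active means compounds whose percent inhibition of the receptor-coactivator binding signal exceeds about 50% in the single-dose screen, limit read from the data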;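 further: 0% = receptor plus peptide wells without compound and 100% = peptide-only wells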
Target sequence (Q92731 whole entry, looked up, the tested form may be a part): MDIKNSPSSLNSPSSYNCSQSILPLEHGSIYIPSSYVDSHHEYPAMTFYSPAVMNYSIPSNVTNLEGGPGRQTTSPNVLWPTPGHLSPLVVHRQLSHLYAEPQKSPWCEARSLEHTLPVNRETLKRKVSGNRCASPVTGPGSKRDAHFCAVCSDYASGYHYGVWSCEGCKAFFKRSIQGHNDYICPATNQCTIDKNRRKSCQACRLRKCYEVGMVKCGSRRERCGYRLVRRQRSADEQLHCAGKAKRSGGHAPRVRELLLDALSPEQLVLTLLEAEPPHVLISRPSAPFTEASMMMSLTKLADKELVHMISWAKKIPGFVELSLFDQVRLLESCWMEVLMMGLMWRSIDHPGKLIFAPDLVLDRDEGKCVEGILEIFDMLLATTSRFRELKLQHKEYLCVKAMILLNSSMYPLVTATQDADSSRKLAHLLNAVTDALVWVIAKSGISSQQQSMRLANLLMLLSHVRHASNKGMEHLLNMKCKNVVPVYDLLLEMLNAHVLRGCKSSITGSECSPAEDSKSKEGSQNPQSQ
SF1 activator: activators of human SF-1, primary screen, cell-based, CHO-K1, Gal4-SF-1 LBD, luciferase luminescence | activation, % at 10 µM | CHO-K1 Gal4-SF-1 LBD luciferase reporter; % increase over DMSO SF-1-specific signal | 65,000 compounds, 1.9% hits;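 active means activation above the mean activation of all tested compounds plus 3 SD, cut at about 50% in these data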
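Test system: CHO-K1 cells with Gal4–hSF-1 LBD chimera plus Gal4-driven luciferase; Input: 4,000 cells/well; Compound: 10 µM only; Times: 20 h compound treatment, 37 °C; Measured by: steady-glow luciferase luminescence, read after 15 min reagent incubation; Measure: percent activation versus DMSO; Control set: DMSO and mock-transfected background; Replicates: one test per compound.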
Pyk2 oligo antag: antagonists of Pyk2 self-association, primary screen, Q293 cells, FERM NanoBiT luminescence, HTS; stronger effect = lower value; z-score (the deposit names both 25 µM and 10 µM); 99,000 compounds, 0.83% hits; AID 1347419, 2020;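 active means Z-score of -3 or lower, scaled per plate to the spread of control and sample wells; inactive means z-score above -3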;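 further: negative z-score means lost luminescence so less FERM oligomerization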
ERa coact inh: ERα–SRC-1 coactivator interaction inhibitors, primary screen, biochemical, TR-FRET, ERα LBD, estradiol-bound; Estrogen receptor (Homo sapiens), P03372; TR-FRET ER-alpha LBD / SRC-1 peptide; AID 629, 2007; inhibition, % at 25.6 µM; 86,000 compounds, 1.7% hits; in the data active means inhibition above about 50%;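 further: 0% = receptor plus peptide control and 100% = peptide only without receptor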
Numbers without * were called inactive; nt = no result shown; [ ] = dose if it differs, or a comment.

SMILES	RORA act	ERa coact pot	ERb SRC1 inh	SF1 activator	Pyk2 oligo antag	ERa coact inh
COc1ccc(CN(Cc2cccnc2)C(=S)NCCc2ccccc2)cc1OC	nt	nt	nt	nt	-2.91	nt
CCOC(=O)c1cnc(SCC(=O)c2ccccc2)nc1N	58.6*	117.9	6.1	29.0	0.87	2.2
c1ccc(-n2nnnc2NC2CCCCC2)cc1	nt	nt	nt	nt	0.33	nt
Cc1ccc(C)c(N2CCN(c3nnnn3-c3ccccc3)CC2)c1	nt	73.6	8.4	nt	-0.58	3.9
Cn1nc(C(=O)Nc2ccc(S(=O)(=O)N3CCCCC3)cc2)ccc1=O	-0.4	83.8	15.7	-11.7	1.02	14.1
Oc1[nH]c2ccccc2c1C1=NCCCC1	-20.8	26.9	92.2*[fluorescence artefact?]	-10.5	0.82	82.5*[fluorescence artefact?]
O=C(Cc1cccc2ccccc12)N/N=C/c1ccc(OC(=O)/C=C/c2ccco2)cc1	nt	88.2	47.6	nt	0.89	65.4*[fluorescence artefact?]
COc1ccc(-n2nc3c(c2NC(=O)c2cc4ccccc4oc2=O)CS(=O)(=O)C3)cc1	16.6	85.7	66.4*[fluorescence artefact?]	-3.7	nt	63.3*
c1ccc(-n2ncc3c(NCC4CCCO4)ncnc32)cc1 (configuration not stated)	57.1*	116.7	-2.8	80.7*	0.29	-5.3
Cc1ccccc1-n1nc2c(c1NC(=O)c1ccc(Br)o1)CSC2	-9.3	207.2*[fluorescence artefact?]	41.7	-0.1	0.69	19.8
Cc1cc2cc(CNC(=O)c3ccc(S(=O)(=O)N(C)C)cc3)ccc2n1C	nt	126.4	14.5	nt	nt	3.7
Cc1cc(-c2cc(-c3ccc(Cl)cc3)nc(N)c2C#N)co1	-7.1	49.8	27.8	-5.7	0.08	50.7*[fluorescence artefact?]
CCOc1ccc2nc(NC(=O)C3CCCN(S(=O)(=O)c4c(C)noc4C)C3)sc2c1 (configuration not stated)	24.5	nt	nt	-6.5	nt	nt
CCCC1=C(C(=O)OCC)C(c2ccncc2)n2ncnc2N1 (configuration not stated)	nt	109.3	-8.0	nt	0.59	-2.1
CN(C)CCn1c(C(=O)Nc2ccccc2)cc2ccccc21	-15.1	129.0	-0.7	-6.3	-0.21	1.9
CCCCNC(=O)NS(=O)(=O)c1ccc(NS(=O)(=O)c2ccccc2)cc1	-1.3	109.6	-2.4	-19.0	0.52	-3.2
COc1nc(-c2ccccc2)ccc1-c1noc(-c2ccc(F)cc2)n1	12.8	125.7	-0.7	-5.0	nt	2.1
Cc1ccnc(Nc2nc3ccccc3o2)n1	-3.8	131.2	0.6	-8.9	nt	-5.9
O=C(NC(c1ccc(Cl)cc1)c1c(O)ccc2ccccc12)c1ccccc1 (configuration not stated)	nt	nt	nt	nt	-2.85	nt
COc1ccccc1N1CCN(C(=O)c2ccc3nc(-c4ccco4)c(-c4ccco4)nc3c2)CC1	11.1	57.2	66.3*	4.4	-2.81	67.9*[fluorescence artefact?]
O=C(NCCO)c1ccc2nc(-c3ccco3)c(-c3ccco3)nc2c1	nt	15.6	86.6*[fluorescence artefact?]	nt	-1.17	64.3*
CCCCc1ccc(S(=O)(=O)Nc2cc(C)on2)cc1	-12.2	110.0	0.1	-2.5	-0.01	2.6
CCOc1cccc2cc(-c3cn4cc(C)ccc4n3)c(=O)oc12	45.0	126.0	50.0*	28.4	-0.2	81.1*
O=C(CSc1nnc(-c2ccccn2)n1Cc1ccco1)c1ccc(-c2ccccc2)cc1	11.2	227.7*[fluorescence artefact?]	37.7	-3.9	1.16	38.7
CCOC(=O)c1c(C)nc2c(c(SC)nn2-c2ccccc2)c1N	nt	nt	nt	nt	1.32	nt
SMILES	RORA act	ERa coact pot	ERb SRC1 inh	SF1 activator	Pyk2 oligo antag	ERa coact inh
Cn1c(C(=O)NCCN2CCN(Cc3ccccc3)CC2)cc2c(=O)n(C)c3ccccc3c21	27.9	99.8	-2.6	-1.6	nt	-3.3
CC1(C)Oc2nc3ccccc3n2/C1=C\C#N	nt	94.5	-11.4	nt	-0.1	-16.8
COc1ccc(N2Cc3cccc(C(=O)N4CCN(C(=O)c5ccco5)CC4)c3C2=O)cc1	-1.0	83.5	68.1*	0.1	nt	70.6*
Cc1ccc(C(=O)/C=C/Nc2ccccc2C(N)=O)o1	34.5	108.2	0.1	63.2*	-0.25	-0.7
Cc1ccc(-c2cc(C(=O)N/N=C\c3cnn(C)c3C)c3ccccc3n2)cc1C	nt	nt	nt	nt	-0.97	nt
NC(=O)c1oc2ccc(Cl)cc2c1NC(=O)CN1CCOCC1	-31.6	110.4	-6.1	-35.8	0.5	-2.9
O=C(NCc1ccco1)c1cc(-c2ccc3c(c2)OCO3)on1	51.0*	260.5*[fluorescence artefact?]	10.6	42.7	2.25	25.6
Brc1ccc2[nH]c3c(N4CCc5ccccc5C4)ncnc3c2c1	nt	494.5*[fluorescence artefact?]	2.9	nt	nt	13.1
Cc1nnc2sc(-c3cc4ccccc4o3)nn12	56.8*	81.2	-0.7	34.2	nt	4.1
Cc1nn(Cc2ccc(Cl)cc2)c(C)c1NC(=O)c1cc(-c2ccc3c(c2)OCO3)on1	-12.6	74.1	18.6	-8.6	-0.11	69.9*[fluorescence artefact?]
CCCc1nc(Nc2nc3ccccc3o2)nc(C)c1C(=O)OCC	49.2*	116.1	-0.2	80.7*	-2.82	-2.6
CC1CC(C)CN(C(=O)c2ccc3c(c2)N(Cc2ccccc2)CCS3)C1 (configuration not stated)	nt	90.9	4.8	nt	nt	5.5
O=C(CCNS(=O)(=O)c1cccs1)N1CCCCCC1	31.7	95.0	4.2	59.9*	1.28	5.3
CSCCC1(C(=O)O)NC(c2ccccc2O)C2C(=O)N(C(C)C)C(=O)C21 (configuration not stated)	-13.3	111.8	-3.6	-11.3	nt	83.7*[fluorescence artefact?]
CCCSc1nnc(NC(=O)Nc2ccccc2)s1	36.7	116.5	-0.1	52.6*	nt	-3.9
CCCC1(C(=O)O)NC(c2ccccc2O)C2C(=O)N(Cc3ccccc3)C(=O)C21 (configuration not stated)	1.0	114.5	-2.9	-1.4	nt	5.6
Cc1ccc(-c2nc(C#N)c(NCCc3ccccn3)o2)cc1	61.0*	113.3	-1.5	54.4*	0.07	-2.7
Cc1cc(C)c2nc(-c3ccccn3)cc(C(=O)Nc3ccc(S(=O)(=O)Nc4cc(C)on4)cc3)c2c1	nt	nt	nt	nt	-3.03*	nt
O=C(O)Cn1cnc2scc(-c3cccs3)c2c1=O	4.9	63.8	57.6*	3.6	1.4	37.8
CCOC(=O)c1cnc(SCC(=O)c2ccc(C)cc2)nc1N	nt	109.5	-11.6	nt	1.05	-4.5
Oc1c(Cl)cc(Cl)cc1Sc1cc(Cl)cc(Cl)c1O	-8.4	10.1	93.0*	9.6	nt	96.8*
